# According to PubChem BioAssay AID651740 (Broad Institute, 2012):
# Hit rate of the full screen: of about 5,600 compounds, about 1,200 (21%) were called active. Another 3% or so got no clear call; they are omitted.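 Rule for the calls: active = mean inhibition above about 95%, with at least 55% of replicates also reaching it (limit read from the data); inconclusive = meets just one of the two conditions; inactive = meets neither condition.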 These entries were drawn from the full list.
# Assay: Trypanosoma cruzi growth blockers in host fibroblasts – NIH3T3 host cells, beta-gal parasites, cherry-pick, set 2, confirmation (AID 651740);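 note: plate controls were neutral control median for no effect and positive control median for full effect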
# Details: T. cruzi beta-gal in NIH3T3, GalScreen luminescence, 90 h; at 2.09 µM; active compounds read high
# Method in brief: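 assay system = mouse NIH/3T3 fibroblasts infected with beta-galactosidase T. cruzi Tulahuen C4 | quantity = 5,000 fibroblasts/well | buffer or medium = 2% FBS DMEM with PSG | reagent = 5000 trypomastigotes per well | compound dosing = one concentration, 100 nL compound in DMSO | timing = ≥90 h infection with compound, 60 min read delay | signal = luminescence, GalScreen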
row,SMILES,inhibition
1,C[C@@H]1CN([C@@H](C)CO)C(=O)c2cc(C#CC3CCCCC3)cnc2O[C@H]1CN(C)S(=O)(=O)c1ccccc1,85.8% (inactive)
2,COc1ccc(CN(C)C[C@H]2Oc3ccc(NS(=O)(=O)c4ccc(Cl)cc4)cc3CC(=O)N([C@@H](C)CO)C[C@H]2C)cc1,33.6% (inactive)
3,COc1ccccc1C#Cc1ccc([C@@H]2[C@H](CO)N3CCCCN(C(=O)C4CC4)C[C@@H]23)cc1,64.4% (inactive)
4,C[C@H]1CCCCO[C@@H](CN(C)C(=O)NC2CCCCC2)[C@@H](C)CN([C@@H](C)CO)C(=O)c2cc(NS(=O)(=O)c3ccc(Cl)cc3)ccc2O1,68% (inactive)
5,O=C(C1CCC1)N1CCCCN2[C@H](CO)[C@H](c3ccc(-c4cccc(F)c4)cc3)[C@@H]2C1,62% (inactive)
6,Cc1ccc(S(=O)(=O)N2C[C@@H](O)COC[C@@H]3O[C@H](CC(=O)NCc4ccc(Cl)c(Cl)c4)CC[C@H]32)cc1,50.2% (inactive)
7,CN1C(=O)c2cc(NC(=O)c3cnccn3)ccc2OC[C@@H]2O[C@@H](CC(=O)N[C@H]3CCN(Cc4ccccc4)C3)CC[C@H]21,32.2% (inactive)
8,COc1ccc(NC(=O)Nc2ccc3c(c2)C(=O)N([C@H](C)CO)C[C@H](C)[C@H](CN(C)S(=O)(=O)c2ccc(Cl)cc2)OCCCC[C@H](C)O3)cc1,107% (active)
9,C[C@@H]1CN([C@H](C)CO)C(=O)c2cc(NC(=O)Nc3ccc(F)cc3)ccc2O[C@@H](C)CCCCO[C@H]1CN(C)Cc1ccc(Cl)c(Cl)c1,114% (active)
10,C[C@H]1CCCCO[C@H](CN(C)Cc2ccccc2)[C@@H](C)CN([C@@H](C)CO)C(=O)c2cc(NC(=O)c3ccccc3)ccc2O1,68.2% (inactive)
11,C[C@H]1CN([C@@H](C)CO)S(=O)(=O)c2ccc(C#Cc3cccc(F)c3)cc2O[C@@H]1CN(C)S(=O)(=O)c1cn(C)cn1,24.7% (inactive)
12,O=C(Nc1cccc(F)c1)N1CCCCN2[C@H](CO)[C@H](c3ccc(C#CC4CC4)cc3)[C@@H]2C1,89.3% (inactive)
13,COc1ccc(C#Cc2ccc([C@@H]3[C@@H](CO)N4CCCCN(C(=O)c5ccncc5)C[C@@H]34)cc2)cc1,30% (inactive)
14,O=C(C[C@@H]1C[C@H]2c3cc(NC(=O)C4CCC4)ccc3O[C@H]2[C@@H](CO)O1)NCc1ccc2c(c1)OCO2,-16.2% (inactive)
15,C[C@H](CO)N1C[C@H](C)[C@H](CN(C)C(=O)C2CCCCC2)Oc2ncc(C#Cc3cccc(F)c3)cc2C1=O,44.3% (inactive)
16,C[C@H](O)C#Cc1ccc([C@@H]2[C@H]3CN(S(=O)(=O)c4ccccc4)CCCCN3[C@H]2CO)cc1,-19.2% (inactive)
17,C[C@@H]1CCCCO[C@@H](CN(C)Cc2ccc(C(F)(F)F)cc2)[C@@H](C)CN([C@H](C)CO)C(=O)c2cc(NC(=O)Nc3ccccc3)ccc2O1,64.3% (inactive)
18,N#C[C@@H]1[C@@H](c2ccc(C#Cc3cccc(F)c3)cc2)[C@@H](CO)N1C(=O)C1CCC1,62.2% (inactive)
19,O=C(CN1CCOCC1)N1CCCCN2[C@@H](CO)[C@H](c3ccc(/C=C/c4ccccc4)cc3)[C@@H]2C1,25.9% (inactive)
20,C[C@@H]1CN([C@H](C)CO)C(=O)c2cc(NC(=O)Nc3ccc(F)cc3)ccc2O[C@@H](C)CCCCO[C@@H]1CN(C)CC1CCCCC1,104% (active)
21,C[C@H](CO)N1C[C@H](C)[C@H](CN(C)S(=O)(=O)c2ccccc2)Oc2ncc(-c3cccc(C(F)(F)F)c3)cc2C1=O,47.5% (inactive)
22,Cc1cccc(-c2ccc([C@@H]3[C@H](CO)N4CCCCN(C(=O)c5ccc6c(c5)OCO6)C[C@@H]34)cc2)c1,66.9% (inactive)
23,COc1ccc(S(=O)(=O)N2CCCCN3[C@H](CO)[C@@H](c4ccc(C#CC(C)C)cc4)[C@H]3C2)cc1,79.7% (inactive)
24,C[C@H]1CN([C@@H](C)CO)C(=O)c2cccc(NS(=O)(=O)c3cn(C)cn3)c2O[C@@H]1CN(C)CC1CCCCC1,29.6% (inactive)

row,SMILES,inhibition
1,CCCN(C)C[C@H]1Oc2cc(C#CC3CCCC3)ccc2S(=O)(=O)N([C@H](C)CO)C[C@@H]1C,68.9% (inactive)
2,CCC(=O)N1CCCCN2[C@H](C1)[C@@H](c1ccc(-c3ccc(F)cc3)cc1)[C@@H]2CO,-6.94% (inactive)
3,Cc1ccc(S(=O)(=O)N(C)C[C@@H]2OCCCC[C@@H](C)Oc3ccc(NS(=O)(=O)c4ccc(F)cc4)cc3C(=O)N([C@H](C)CO)C[C@H]2C)cc1,76.8% (inactive)
4,C[C@H]1CN([C@@H](C)CO)C(=O)c2cc(NC(=O)Nc3ccc4c(c3)OCO4)ccc2O[C@@H]1CN(C)Cc1ccc(Oc2ccccc2)cc1,66.6% (inactive)
5,C[C@@H]1CCCCO[C@@H](CN(C)S(=O)(=O)c2ccc(Cl)cc2)[C@H](C)CN([C@@H](C)CO)C(=O)c2cc(NC(=O)Cc3ccccc3)ccc2O1,80.6% (inactive)
6,CCC(=O)N1CCCCN2[C@H](C1)[C@@H](c1ccc(/C=C/c3ccccc3)cc1)[C@@H]2CO,62.7% (inactive)
7,C[C@@H]1CN([C@@H](C)CO)C(=O)c2cc(NC(=O)Nc3cccc4ccccc34)ccc2O[C@H]1CN(C)Cc1ccc(Cl)c(Cl)c1,102% (active)
8,C[C@@H]1CN([C@@H](C)CO)S(=O)(=O)c2ccc(C#Cc3ccc(F)cc3)cc2O[C@H]1CN(C)S(C)(=O)=O,27.8% (inactive)
9,O=C(c1ccncc1)N1CCCCN2[C@H](CO)[C@H](c3ccc(-c4ccccc4)cc3)[C@H]2C1,68.8% (inactive)
10,C[C@@H]1CN([C@@H](C)CO)C(=O)c2cc(NC(=O)Nc3ccc4c(c3)OCO4)ccc2O[C@@H]1CN(C)Cc1ccc(Oc2ccccc2)cc1,-1.56% (inactive)
11,C[C@H]1CN([C@@H](C)CO)C(=O)c2cc(C#CC3CCCCC3)cnc2O[C@H]1CN(C)S(=O)(=O)c1ccccc1,77% (inactive)
12,CC(C)CC#Cc1ccc2c(c1)O[C@H](CN(C)Cc1ccccc1F)[C@@H](C)CN([C@@H](C)CO)S2(=O)=O,113% (active)
13,Cc1ccc(S(=O)(=O)N(C)C[C@@H]2Oc3ncc(-c4cc5ccccc5o4)cc3C(=O)N([C@H](C)CO)C[C@@H]2C)cc1,43% (inactive)
14,CN1C(=O)c2cc(NC(=O)c3cnccn3)ccc2OC[C@@H]2O[C@H](CC(=O)N[C@@H]3CCN(Cc4ccccc4)C3)CC[C@@H]21,93.2% (inactive)
15,COc1ccc(S(=O)(=O)N(C)C[C@H]2Oc3c(NC(=O)Nc4cccc5ccccc45)cccc3C(=O)N([C@@H](C)CO)C[C@H]2C)cc1,90.2% (inactive)
16,C[C@@H](O)C#Cc1ccc([C@@H]2[C@H](CO)N3CCCCN(S(=O)(=O)c4ccccc4)C[C@@H]23)cc1,12% (inactive)
17,COc1ccccc1C#Cc1ccc([C@@H]2[C@H](CO)N3CCCCN(C(=O)C4CCCC4)C[C@@H]23)cc1,98.1% (active)
18,C[C@H](CO)N1C[C@H](C)[C@@H](CN(C)S(=O)(=O)c2ccccc2)Oc2ncc(C#Cc3ccccc3F)cc2C1=O,93% (inactive)
19,O=C(c1cccnc1)N1CCCCN2[C@@H](CO)[C@H](c3ccc(C#Cc4ccccc4)cc3)[C@@H]2C1,41.7% (inactive)
20,O=C(c1ccc(F)cc1)N1CCCCN2[C@H](C1)[C@@H](c1ccc(C#CC3(O)CCCC3)cc1)[C@@H]2CO,2.53% (inactive)
21,O=C(Nc1cc(F)ccc1F)N1CCCCN2[C@H](CO)[C@@H](c3ccc(-c4cncnc4)cc3)[C@H]2C1,13.7% (inactive)
22,CC(C)C#Cc1ccc([C@H]2[C@H](CO)N3CCCCN(C(=O)NC(C)C)C[C@@H]23)cc1,-8.04% (inactive)
23,C[C@H](CO)N1C[C@H](C)[C@@H](CN(C)C(=O)Nc2cc(F)ccc2F)Oc2cc(C#CC3CC3)ccc2S1(=O)=O,51.9% (inactive)
24,COc1ccc(NC(=O)N2CC[C@@H]3[C@@H](CO)N(C)c4ccc(-c5cccc(F)c5)cc4[C@@H]32)cc1,106% (active)

row,SMILES,inhibition
1,N#Cc1cccc(-c2ccc([C@H]3[C@H](CO)N4CCCCN(C(=O)Nc5cccc(F)c5)C[C@@H]34)cc2)c1,87.9% (inactive)
2,O=C(C1CC1)N1CCCCN2[C@H](CO)[C@H](c3ccc(-c4cccc(F)c4)cc3)[C@H]2C1,67% (inactive)
3,CC(C)NC(=O)N(C)C[C@H]1OCc2cn(nn2)CCCC(=O)N([C@@H](C)CO)C[C@H]1C,-10.9% (inactive)
4,Cc1ccc(-c2cnc3c(c2)C(=O)N([C@@H](C)CO)C[C@@H](C)[C@H](CN(C)Cc2ccccc2F)O3)cc1,72.1% (inactive)
5,O=C(C1CCC1)N1CCCCN2[C@H](CO)[C@H](c3ccc(-c4ccncc4)cc3)[C@@H]2C1,24.4% (inactive)
6,C[C@@H]1CN([C@H](C)CO)C(=O)c2cccc(NC(=O)c3cnccn3)c2O[C@@H]1CN(C)Cc1ccc(C(=O)Nc2ccccc2N)cc1,82.4% (inactive)
7,COc1cccc(C#Cc2ccc([C@@H]3[C@H](C#N)N[C@H]3CO)cc2)c1,97.1% (active)
8,C[C@@H]1CCCCO[C@H](CN(C)C(=O)CCC(F)(F)F)[C@H](C)CN([C@H](C)CO)C(=O)c2cc(NS(C)(=O)=O)ccc2O1,7.29% (inactive)
9,CC(C)C#Cc1ccc2c(c1)O[C@H](CN(C)Cc1ccccc1)[C@H](C)CN([C@@H](C)CO)S2(=O)=O,105% (active)
10,C[C@H]1CCCCO[C@@H](CN(C)S(=O)(=O)c2cccs2)[C@@H](C)CN([C@@H](C)CO)C(=O)c2cc(NS(=O)(=O)c3ccc(Cl)cc3)ccc2O1,71% (inactive)
11,CC(C)NC(=O)N1[C@H](C#N)[C@H](c2ccc(C#CC3CCCCC3)cc2)[C@H]1CO,117% (active)
12,CC(C)NC(=O)Nc1ccc2c(c1)C(=O)N([C@H](C)CO)C[C@H](C)[C@H](CN(C)C(=O)Nc1ccc(C(F)(F)F)cc1)OCCCC[C@@H](C)O2,94% (inactive)
13,COc1ccc(NC(=O)N(C)C[C@H]2OCCCC[C@H](C)Oc3ccc(NC(=O)Nc4ccc(C(F)(F)F)cc4)cc3C(=O)N([C@@H](C)CO)C[C@@H]2C)cc1,113% (active)
14,O=C(C1CCCC1)N1CCCCN2[C@@H](CO)[C@H](c3ccc(-c4cccc(F)c4)cc3)[C@@H]2C1,78.2% (inactive)
15,Cc1ccc(S(=O)(=O)Nc2ccc3c(c2)C(=O)N([C@H](C)CO)C[C@H](C)[C@H](CN(C)C(=O)Nc2ccc(F)cc2)OCCCC[C@H](C)O3)cc1,71.2% (inactive)
16,C[C@@H]1CN([C@@H](C)CO)S(=O)(=O)c2ccc(C#Cc3ccc(F)cc3)cc2O[C@H]1CN(C)C(=O)c1ccccn1,14.4% (inactive)
17,C[C@H](CO)N1C[C@H](C)[C@H](CN(C)Cc2ccncc2)Oc2cc(-c3ccncc3)ccc2S1(=O)=O,90.6% (inactive)
18,C[C@@H]1CN([C@@H](C)CO)S(=O)(=O)c2ccc(C#Cc3ccccc3)cc2O[C@@H]1CN(C)C(=O)Nc1ccccc1,99.8% (active)
19,OC[C@@H]1[C@H](c2ccc(C#CC3CC3)cc2)[C@@H]2CN(CCC(F)(F)F)CCCCN12,78.6% (inactive)
20,Cc1cccc(-c2ccc([C@@H]3[C@@H](CO)N4CCCCN(S(=O)(=O)c5cccs5)C[C@H]34)cc2)c1,94.4% (inactive)
21,Cc1noc(C)c1S(=O)(=O)Nc1ccc2c(c1)C(=O)N([C@@H](C)CO)C[C@H](C)[C@@H](CN(C)C(=O)Nc1cccc3ccccc13)OCCCC[C@H](C)O2,42.4% (inactive)
22,COc1cccc(S(=O)(=O)N2C[C@@H](O)COC[C@@H]3O[C@H](CC(=O)Nc4ccccc4)CC[C@H]32)c1,1.83% (inactive)
23,CN1c2ccc(-c3ccccc3)cc2[C@@H]2[C@@H](CCN2C(=O)c2ccncc2)[C@@H]1CO,64.5% (inactive)
24,CCC(=O)N1CC[C@@H]2[C@@H](CO)N(C)c3ccc(-c4ccc(F)cc4)cc3[C@@H]21,79.1% (inactive)
